# Results published in ChEMBL document CHEMBL1799977, “Discovery of MK-0952, a selective PDE4 inhibitor for the treatment of long-term memory loss and mild cognitive impairment” (Bioorg Med Chem Lett, 2010).
# Active and inactive are the calls of the source. The calls are words filed in the database; no cut-off is given here.
# What was measured:
# [1] = target: 3',5'-cyclic-AMP phosphodiesterase 4A (Homo sapiens, UniProt P27815); assay: Inhibition of PDE4A; conditions: pooled result: one value given for 3 cell lines, strains, targets or settings
# Sequence of 3',5'-cyclic-AMP phosphodiesterase 4A (P27815 whole entry, the tested form may be a part): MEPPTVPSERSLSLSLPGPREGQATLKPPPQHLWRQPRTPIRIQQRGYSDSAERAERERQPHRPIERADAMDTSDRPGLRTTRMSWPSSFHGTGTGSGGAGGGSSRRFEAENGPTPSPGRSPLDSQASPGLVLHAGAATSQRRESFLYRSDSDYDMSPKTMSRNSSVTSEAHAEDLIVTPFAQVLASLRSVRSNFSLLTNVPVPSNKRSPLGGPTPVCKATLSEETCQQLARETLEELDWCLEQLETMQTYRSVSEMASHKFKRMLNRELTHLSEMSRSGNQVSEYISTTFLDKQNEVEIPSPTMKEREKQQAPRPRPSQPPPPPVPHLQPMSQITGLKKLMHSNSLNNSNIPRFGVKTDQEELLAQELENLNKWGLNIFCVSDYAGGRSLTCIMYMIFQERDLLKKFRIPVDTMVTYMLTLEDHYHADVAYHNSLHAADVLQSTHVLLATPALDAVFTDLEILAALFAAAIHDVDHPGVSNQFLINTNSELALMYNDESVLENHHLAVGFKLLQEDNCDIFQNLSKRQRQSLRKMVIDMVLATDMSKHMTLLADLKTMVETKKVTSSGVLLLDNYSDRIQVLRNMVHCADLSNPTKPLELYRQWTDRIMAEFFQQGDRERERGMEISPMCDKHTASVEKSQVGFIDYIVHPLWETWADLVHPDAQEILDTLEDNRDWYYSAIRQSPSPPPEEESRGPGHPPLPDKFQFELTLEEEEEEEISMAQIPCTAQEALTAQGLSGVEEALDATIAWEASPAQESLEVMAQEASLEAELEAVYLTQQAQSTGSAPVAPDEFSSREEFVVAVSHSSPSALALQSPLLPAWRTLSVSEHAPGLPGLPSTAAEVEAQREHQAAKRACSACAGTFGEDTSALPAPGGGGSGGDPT
# Outline: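 Catalytic domains of PDE4A, B and D expressed as GST constructs in SF9 cells (baculovirus). IC50s are averages of at least two experiments.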
# [2] = (§1) Oral bioavailability in Sprague-Dawley rat at 10 mg/kg; assay type: ADME, organism-based; conditions: Sprague-Dawley, in vivo
# [3] = (§2) Half life in Sprague-Dawley rat at 10 mg/kg, po and 5 mg/kg, iv; assay type: ADME, organism-based; conditions: Sprague-Dawley, in vivo
# [4] = Ratio IC50 for PDE4 activity in human whole blood to IC50 for PDE4; assay type: tissue-based
# Outline: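 Ratio of two IC50s. The numerator is from human whole blood stimulated with LPS, read as inhibition of TNF-α release. The denominator (PDE4QT) is the mean of the IC50s on the PDE4A, B and D catalytic domains. These were expressed as GST constructs in Sf9 cells by baculovirus. Each IC50 is the average of at least two experiments.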
# Phosphodiesterase 4 = Phosphodiesterase 4 (Homo sapiens, UniProt P27815+Q08499+Q07343+Q08493); assay: Inhibition of PDE4 activity in human whole blood assessed as inhibition of LPS-induced TNF-alpha release
# Rattus norvegicus [5] = assay: Cognitive enhancing effect in Lister rat assessed as recognition of novel object at 0.1 mg/kg, po pretreated 90 mins before sample phase by novel object recognition test; assay type: functional, organism-based; parameters: dose 0.1 mg/kg
# Outline: (§3)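 Novel object recognition in rats. Oral dosing in 0.5% methocel 90 min before the sample trial, which ended at 25 s of exploration or 3 min. Choice trial followed with a familiar and a novel object. d2 score = (novel − familiar)/total exploration. n = 21–24; Newman–Keuls test.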
# Rattus norvegicus [6] = assay: Cognitive enhancing effect in Lister rat assessed as recognition of novel object at 0.01 mg/kg, po pretreated 90 mins before sample phase by novel object recognition test; assay type: functional, organism-based; parameters: dose 0.01 mg/kg; outline: as §3
# [7] = Drug level in rat plasma at 0.5 mg/kg, po measured 90 mins post dose; assay type: ADME, organism-based; parameters: dose 0.5 mg/kg, route oral
# [8] = Drug level in rat plasma at 1 mg/kg, po measured 90 mins post dose; assay type: ADME, organism-based; parameters: dose 1 mg/kg, route oral
# [9] = Drug level in rat brain at 0.5 mg/kg, po measured 90 mins post dose; assay type: ADME, organism-based; parameters: dose 0.5 mg/kg, route oral; conditions: read-out: Drug uptake
# [10] = Drug level in rat plasma at 5 mg/kg, po measured 90 mins post dose; assay type: ADME, organism-based; parameters: dose 5 mg/kg, route oral
# [11] = Drug level in rat brain at 10 mg/kg, po measured 90 mins post dose; assay type: ADME, organism-based; parameters: dose 10 mg/kg, route oral; conditions: read-out: Drug uptake
# [12] = Drug level in rat brain at 1 mg/kg, po measured 90 mins post dose; assay type: ADME, organism-based; parameters: dose 1 mg/kg, route oral; conditions: read-out: Drug uptake
# [13] = Drug level in rat brain at 0.1 mg/kg, po measured 90 mins post dose; assay type: ADME, organism-based; parameters: dose 0.1 mg/kg, route oral; conditions: read-out: Drug uptake
# [14] = Drug level in rat plasma at 0.1 mg/kg, po measured 90 mins post dose; assay type: ADME, organism-based; parameters: dose 0.1 mg/kg, route oral
# [15] = Drug level in rat brain at 5 mg/kg, po measured 90 mins post dose; assay type: ADME, organism-based; parameters: dose 5 mg/kg, route oral; conditions: read-out: Drug uptake
# [16] = Drug level in rat plasma at 10 mg/kg, po measured 90 mins post dose; assay type: ADME, organism-based; parameters: dose 10 mg/kg, route oral
# Rattus norvegicus [17] = assay: as §1; assay type: ADME, organism-based; conditions: in vivo
# Rattus norvegicus [18] = assay: as §2; assay type: ADME, organism-based; conditions: in vivo
SMILES,IC50 [1],bioavailability [2],half-life [3],Ratio IC50 [4],IC50 (Phosphodiesterase 4),also measured
O=C(NC1CC1)c1cn(-c2cccc(-c3ccc(C4CC4c4nnn[nH]4)cc3)c2)c2ncccc2c1=O (racemic),0.55 nM,5%,2.4 h,> 9090,> 5000 nM,
O=C(NC1CC1)c1cn(-c2cccc(-c3ccc([C@H]4C[C@@H]4C(=O)O)c(F)c3)c2)c2ncccc2c1=O,0.46 nM,,,330,150 nM,
O=C(NC1CC1)c1cn(-c2cccc(-c3ccc(C4CC4C(=O)O)cc3)c2)c2ncccc2c1=O (cis isomer) [listing 1 of 2 here],,,,100,,
O=C(NC1CC1)c1cn(-c2cccc(-c3ccc([C@H]4C[C@@H]4C(=O)O)cc3)c2)c2ncccc2c1=O,0.66 nM,,,350,230 nM,
O=C(NC1CC1)c1cn(-c2cccc(-c3ccc([C@@H]4C[C@H]4C(=O)O)cc3)c2)c2ncccc2c1=O,1 nM,,,1000,1000 nM,
O=C(NCC(F)(F)F)c1cn(-c2cccc(-c3ccc(C4CC4C(=O)O)cc3)c2)c2ncccc2c1=O (racemic),0.51 nM,25%,3.2 h,1080,510 nM,
CC(C)(C)NC(=O)c1cn(-c2cccc(-c3ccc(C4CC4C(=O)O)cc3)c2)c2ncccc2c1=O (racemic),32 nM,,,> 1140,> 40000 nM,
"CC(C)(c1cc(-c2cccc(-c3ccc(C4CC4C(=O)O)cc3)c2)c2ncccc2c1)S(C)(=O)=O (single isomer, unassigned; enantiomer B)",0.32 nM,,,,600 nM,
CC(C)(Cc1ccc(-c2cccc(-n3cc(C(=O)NC4CC4)c(=O)c4cccnc43)c2)cc1)C(=O)O,0.88 nM,30%,6.1 h,693,610 nM,
O=C(NC1CC1)c1cn(-c2cccc(-c3ccc(C4CC4C(=O)O)cc3)c2)c2ncccc2c1=O (racemic) [listing 1 of 2 here],,,,526,,
"CC(C)(c1cc(-c2cccc(-c3ccc(C4CC4C(=O)O)cc3)c2)c2ncccc2c1)S(C)(=O)=O (single isomer, unassigned; enantiomer A)",0.54 nM,,,,1400 nM,
O=C(NC1CC1)c1cn(-c2cccc(-c3ccc([C@@H]4C[C@H]4C(=O)O)c(F)c3)c2)c2ncccc2c1=O,,,,1040,,Activity (Rattus norvegicus [5]): Active; Activity (Rattus norvegicus [6]): Active
O=C(NC1CC1)c1cn(-c2cccc(-c3ccc([C@@H]4C[C@H]4C(=O)[O-])c(F)c3)c2)c2ncccc2c1=O.[Na+],,,,,,concentration at 1.5 h [7]: 1340 nM; concentration at 1.5 h [8]: 3410 nM; concentration at 1.5 h [9]: 47 nM; concentration at 1.5 h [10]: 8190 nM; concentration at 1.5 h [11]: 590 nM; concentration at 1.5 h [12]: 110 nM; concentration at 1.5 h [13]: 12 nM; concentration at 1.5 h [14]: 590 nM; concentration at 1.5 h [15]: 290 nM; concentration at 1.5 h [16]: 18800 nM
CC(C)(CC(=O)O)c1ccc(-c2cccc(-n3cc(C(=O)NC4CC4)c(=O)c4cccnc43)c2)cc1,0.85 nM,62%,5.1 h,88,75 nM,
O=C(NCC1CC1)c1cn(-c2cccc(-c3ccc(C4CC4C(=O)O)cc3)c2)c2ncccc2c1=O (racemic),0.35 nM,,,571,200 nM,
O=C(NC1CC1)c1cn(-c2cccc(-c3ccccc3C3CC3C(=O)O)c2)c2ncccc2c1=O (racemic),4.6 nM,35%,4.7 h,282,1300 nM,
CC1(NC(=O)c2cn(-c3cccc(-c4ccc(C5CC5C(=O)O)cc4)c3)c3ncccc3c2=O)CC1 (racemic),0.58 nM,58%,4.1 h,482,280 nM,
O=C(NC1CC1)c1cn(-c2cccc(-c3cccc(C4CC4C(=O)O)c3)c2)c2ncccc2c1=O (racemic),0.54 nM,100%,1 h,203,110 nM,
O=C(NC1CCC1)c1cn(-c2cccc(-c3ccc(C4CC4C(=O)O)cc3)c2)c2ncccc2c1=O (racemic),0.52 nM,20%,2.4 h,432,220 nM,
O=C(NC1CC1)c1cn(-c2cccc(-c3ccc(C4CC4C(=O)O)cc3)c2)c2ncccc2c1=O (racemic) [listing 2 of 2 here],0.57 nM,,,,300 nM,F (Rattus norvegicus [17]): 78%; t1/2 (Rattus norvegicus [18]): 1.7 h
O=C(NC1CC1)c1cn(-c2cccc(-c3ccc(C4CC4C(=O)O)cc3)c2)c2ncccc2c1=O (cis isomer) [listing 2 of 2 here],1.6 nM,,,,160 nM,F (Rattus norvegicus [17]): 30%; t1/2 (Rattus norvegicus [18]): 3.9 h
O=C(NC1(O)CC1)c1cn(-c2cccc(-c3ccc(C4CC4C(=O)O)cc3)c2)c2ncccc2c1=O (racemic),17 nM,,,376,6400 nM,
